# Experimental data taken from ChEMBL document CHEMBL1124947, “Cationic antiprotozoal drugs. Trypanocidal activity of 2-(4'-formylphenyl)imidazo[1,2-a]pyridinium guanylhydrazones and related derivatives of quaternary heteroaromatic compounds” (J Med Chem, 1990).
# Columns and labels:
# Assay type in all cases: functional
# [1] = system: Mus musculus; test: Trypanocidal Activity at I.C.E. value 0.58 when administered subcutaneously.
# How it was run: (§1)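 Mice, in groups of five per dose, were given a standard inoculum of blood-stage T. rhodesiense that is lethal to all untreated controls, then dosed subcutaneously. Usually 11 dose levels were used (2^n × 0.42 mg/kg).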
# [2] = system: Trypanosoma brucei rhodesiense; test: In Vitro measurement of inhibition of thymidine uptake in cell culture of Trypanosoma rhodesiense.; conditions: read-out: ID50 (the source's name)
# How it was run: (§2)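 Parasites harvested from infected rats and incubated 3 h across a drug concentration series, usually 0.1–100 µg/mL. Incorporation of radiolabeled thymidine measured. ID50 is the concentration (µg/mL) producing 50% inhibition.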
# [3] = system: Mus musculus; test: Trypanocidal Activity at I.C.E. value 0.59 when administered subcutaneously.; how it was run: as §1
# [4] = system: Trypanosoma brucei rhodesiense; test: In Vitro measurement of inhibition of leucine uptake in cell culture of Trypanosoma rhodesiense.; conditions: read-out: ID50 (the source's name)
# How it was run: (§3)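 Trypanosomes harvested from infected rats, cultured 3 h with several concentrations of drug, usually 0.1–100 µg/mL. Radiolabeled L-leucine uptake measured. ID50 is the concentration in µg/mL giving 50% inhibition of incorporation.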
# [5] = system: Mus musculus; test: Trypanocidal Activity at I.C.E. value 0.85 when administered subcutaneously.; how it was run: as §1
# [6] = system: Mus musculus; test: Trypanocidal Activity at I.C.E. value 0.10 when administered perorally.
# [7] = system: Mus musculus; test: Trypanocidal Activity at I.C.E. value 0.29 when administered subcutaneously.
# How it was run: (§4)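 Blood-stage T. rhodesiense infection came from a standard inoculum lethal to all untreated mice. Drug was given by subcutaneous injection to groups of five mice. Survival beyond 30 days counted as cure. […] Sub-curative doses scored 0, and data were normalized at each dose.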
# [8] = system: Mus musculus; test: Trypanocidal Activity at I.C.E. value 0.31 when administered subcutaneously.; how it was run: as §4
# [9] = system: Mus musculus; test: Trypanocidal Activity at I.C.E. value 0.33 when administered subcutaneously.; how it was run: as §4
# [10] = system: Mus musculus; test: Trypanocidal Activity at I.C.E. value 0.43 when administered subcutaneously.; how it was run: as §4
# [11] = system: Mus musculus; test: Trypanocidal Activity at I.C.E. value 0.63 when administered subcutaneously.; how it was run: as §1
# [12] = system: Trypanosoma brucei rhodesiense; test: In Vitro measurement of inhibition of leucine uptake in cell culture of Trypanosoma rhodesiense; conditions: read-out: ID50 (the source's name); how it was run: as §3
# [13] = system: Mus musculus; test: Trypanocidal Activity at I.C.E. value 0.19 when administered subcutaneously.
# [14] = system: Trypanosoma brucei rhodesiense; test: In Vitro measurement of inhibition of thymidine uptake in cell culture of Trypanosoma rhodesiense; conditions: read-out: ID50 (the source's name); how it was run: as §2
# [15] = system: Mus musculus; test: Trypanocidal Activity at I.C.E. value 0.36 when administered subcutaneously.
# [16] = system: Mus musculus; test: Trypanocidal Activity at I.C.E. value 0.45 when administered perorally.
# [17] = system: Mus musculus; test: Trypanocidal Activity at I.C.E. value 0.27 when administered subcutaneously.; how it was run: as §4
# [18] = system: Mus musculus; test: Trypanocidal Activity at I.C.E. value 0.37 when administered subcutaneously.; how it was run: as §4
# [19] = system: Mus musculus; test: Trypanocidal Activity at I.C.E. value 0.57 when administered perorally.
# [20] = system: Mus musculus; test: Trypanocidal Activity at I.C.E. value 0.45 when administered subcutaneously.; how it was run: as §4
# [21] = system: Mus musculus; test: Trypanocidal Activity at I.C.E. value 0.35 when administered perorally.
# [22] = system: Mus musculus; test: Trypanocidal Activity at I.C.E. value 0.69 when administered subcutaneously.; how it was run: as §1
# [23] = system: Mus musculus; test: Trypanocidal Activity at I.C.E. value 0.21 when administered subcutaneously.
# [24] = system: Mus musculus; test: Trypanocidal Activity at I.C.E. value 0.18 when administered subcutaneously.
# [25] = system: Mus musculus; test: Trypanocidal Activity at I.C.E. value 0.48 when administered subcutaneously.; how it was run: as §4
# [26] = system: Mus musculus; test: Trypanocidal Activity at I.C.E. value 0.26 when administered subcutaneously.; how it was run: as §4
smiles,measurement,setting,value
Br.C/N=C(/NC)N/N=C/c1ccc(-c2cn3ccc(C)cc3[n+]2C)cc1.[Br-],CD50,[1],0.4 mg/kg
Br.CCNC(=N)N/N=C/c1ccc(-c2cn3ccccc3[n+]2C)cc1.[Br-],IC50,[2],0.4 µg/mL
same,CD50,[3],0.1 mg/kg
same,IC50,[4],0.5 µg/mL
Br.Cc1ccc2n(c1)cc(COc1ccc(/C=N/NC(=N)NO)cc1)[n+]2C.[Br-],CD50,[5],0.2 mg/kg
Br.CC/N=C(\NCC)N/N=C/c1ccc(OCc2n(C)c3ccccc3[n+]2C)cc1.[Br-],CD50,[6],212 mg/kg
same,CD50,[7],6.6 mg/kg
Br.Cc1ccn2cc(-c3ccc(/C=N/NC(=N)NN4CCOCC4)cc3)[n+](C)c2c1.[Br-],CD50,[8],0.8 mg/kg
Br.C[n+]1c(-c2ccc(/C=N/NC(=N)N3CCOCC3)cc2)cn2ccccc21.[Br-],CD50,[9],0.4 mg/kg
C[n+]1c(-c2ccc(/C=N/Nc3nc(N)nc(N)n3)cc2)cn2ccccc21.Cc1ccc(S(=O)(=O)[O-])cc1,CD50,[10],6.6 mg/kg
Cc1ccc(S(=O)(=O)O)cc1.Cc1ccc(S(=O)(=O)[O-])cc1.Cn1cc[n+](C)c1/C=C/c1ccc(/C=N/NC(=N)N2CCCC2)cc1,CD50,[11],0.03 mg/kg
Br.Cc1ccc2n(c1)cc(-c1ccc(/C=N/NC(=N)N(C)C)cc1)[n+]2C.[Br-],CD50,[10],0.8 mg/kg
Br.Cn1c[n+](Cc2ccc(/C=N/NC3=NCCN3)cc2)c2ccccc21.[Br-],IC50,[12],> 10 µg/mL
same,CD50,[13],3.3 mg/kg
same,IC50,[14],11.1 µg/mL
same,CD50,[6],424 mg/kg
Br.C[n+]1cccc(COc2ccc(/C=N/NC3=NCCN3)cc2)c1.[Br-],CD50,[15],3.3 mg/kg
same,CD50,[16],13 mg/kg
Br.C[n+]1c(COc2ccc(/C=N/NC(=N)N3CCCC3)cc2)cn2cc(C(F)(F)F)ccc21.[Br-],CD50,[17],26 mg/kg
Br.CCCNC(=N)N/N=C/c1ccc(-c2cn3ccc(C)cc3[n+]2C)cc1.[Br-],IC50,[2],1.9 µg/mL
same,CD50,[11],0.2 mg/kg
same,IC50,[4],4.6 µg/mL
same,CD50,[16],26 mg/kg
Cc1ccc(S(=O)(=O)[O-])cc1.Cn1c(COc2ccc(/C=N/NC(=O)c3ccc(N)cc3)cc2)[n+](C)c2ccccc21,CD50,[18],6.6 mg/kg
Cc1ccc(S(=O)(=O)O)cc1.Cc1ccc(S(=O)(=O)[O-])cc1.Cn1c(COc2ccc(/C=N/NC(=N)N3CCCC3)cc2)[n+](C)c2ccccc21,CD50,[9],0.8 mg/kg
same,CD50,[19],6.6 mg/kg
Br.C[n+]1cccc(COc2ccc(/C=N/NC3=NCCCN3)cc2)c1.[Br-],IC50,[12],> 10 µg/mL
same,IC50,[14],3.7 µg/mL
same,CD50,[20],0.8 mg/kg
same,CD50,[21],53 mg/kg
C[n+]1c(/C=C/c2ccc(/C=N/NC(=O)c3ccc(N)cc3)cc2)cn2ccccc21.Cc1ccc(S(=O)(=O)[O-])cc1,CD50,[1],6.6 mg/kg
Br.Cc1ccc2n(c1)cc(COc1ccc(/C=N/NC3=NCCCN3)cc1)[n+]2C.[Br-],CD50,[22],0.8 mg/kg
Br.C[n+]1c(-c2ccc(/C=N/NC(=N)N)cc2)cn2c1CCCC2.[Br-],CD50,[10],0.4 mg/kg
C[n+]1c(-c2ccc(/C=N/NC3N=NC(=S)N3N)cc2)cn2ccsc21.[Br-] (stereo not drawn),IC50,[12],4.6 µg/mL
same,IC50,[14],2.4 µg/mL
same,CD50,[23],212 mg/kg
C[n+]1c(-c2ccc(/C=N/NC3N=NC(=S)N3N)cc2)cn2ccccc21.[Br-] (stereo not drawn),CD50,[24],53 mg/kg
Br.C/N=C(\NC)N/N=C/c1ccc(OCc2cn3ccccc3[n+]2C)cc1.[Br-],CD50,[20],0.8 mg/kg
same,CD50,[21],53 mg/kg
C[n+]1c(-c2ccc(/C=N/Nc3nccs3)cc2)cn2ccsc21.[Br-],CD50,[8],26 mg/kg
Cc1ccc2n(c1)cc(-c1ccc(/C=N/Nc3ccccn3)cc1)[n+]2C.[Br-],CD50,[25],0.8 mg/kg
C[n+]1c(COc2ccc(/C=N/Nc3nccs3)cc2)cn2ccccc21.[Br-],CD50,[17],53 mg/kg
C[n+]1c(-c2ccc(/C=N/Nc3ncccn3)cc2)cn2ccccc21.[Br-],CD50,[26],6.6 mg/kg
